ChEMBL document CHEMBL4765235, “Discovery of N-[Bis(4-methoxyphenyl)methyl]-4-hydroxy-2-(pyridazin-3-yl)pyrimidine-5-carboxamide (MK-8617), an Orally Active Pan-Inhibitor of Hypoxia-Inducible Factor Prolyl Hydroxylase 1-3 (HIF PHD1-3) for the Treatment of Anemia” (J Med Chem, 2016)
Active and inactive are the calls of the source. No cut-off for these calls is given here.

Assays:
[1] = biological target: T1, Cytochrome P450 2B6 (Homo sapiens, UniProt P20813); experiment: Inhibition of CYP2B6 (unknown origin); assay type: ADME
T1 sequence (P20813 whole entry): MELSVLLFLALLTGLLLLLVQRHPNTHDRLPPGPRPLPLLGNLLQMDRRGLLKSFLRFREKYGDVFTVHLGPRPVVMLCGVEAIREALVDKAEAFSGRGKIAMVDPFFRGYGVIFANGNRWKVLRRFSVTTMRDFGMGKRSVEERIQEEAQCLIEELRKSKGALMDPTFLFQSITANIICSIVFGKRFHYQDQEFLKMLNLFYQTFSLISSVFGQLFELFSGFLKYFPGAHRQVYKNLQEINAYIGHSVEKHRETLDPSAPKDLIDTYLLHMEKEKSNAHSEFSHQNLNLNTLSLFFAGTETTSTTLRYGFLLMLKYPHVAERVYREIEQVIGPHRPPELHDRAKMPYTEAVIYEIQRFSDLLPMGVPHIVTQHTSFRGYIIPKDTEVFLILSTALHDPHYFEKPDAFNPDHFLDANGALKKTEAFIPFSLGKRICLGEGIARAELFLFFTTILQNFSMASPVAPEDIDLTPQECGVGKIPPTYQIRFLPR

[2] = biological target: Cytochrome P450 2C19 (Homo sapiens, UniProt P33261); experiment: Inhibition of CYP2C19 (unknown origin); assay type: ADME
Cytochrome P450 2C19, sequence (P33261 whole entry): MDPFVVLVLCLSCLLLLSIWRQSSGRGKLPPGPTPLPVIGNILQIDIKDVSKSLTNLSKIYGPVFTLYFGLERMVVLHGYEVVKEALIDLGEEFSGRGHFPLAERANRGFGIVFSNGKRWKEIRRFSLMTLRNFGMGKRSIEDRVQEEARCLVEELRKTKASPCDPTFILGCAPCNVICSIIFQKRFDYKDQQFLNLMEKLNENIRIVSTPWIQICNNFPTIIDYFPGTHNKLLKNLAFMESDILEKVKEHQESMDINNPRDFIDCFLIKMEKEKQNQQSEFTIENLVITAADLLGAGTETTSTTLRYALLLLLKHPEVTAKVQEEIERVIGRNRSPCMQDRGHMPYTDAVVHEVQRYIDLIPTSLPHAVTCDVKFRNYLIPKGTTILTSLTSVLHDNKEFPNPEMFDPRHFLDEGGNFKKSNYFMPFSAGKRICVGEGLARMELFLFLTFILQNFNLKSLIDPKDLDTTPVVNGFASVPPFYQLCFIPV

[3] = biological target: Cytochrome P450 3A4 (Homo sapiens, UniProt P08684); experiment: Inhibition of CYP3A4 (unknown origin); assay type: ADME
Cytochrome P450 3A4, sequence (P08684 whole entry): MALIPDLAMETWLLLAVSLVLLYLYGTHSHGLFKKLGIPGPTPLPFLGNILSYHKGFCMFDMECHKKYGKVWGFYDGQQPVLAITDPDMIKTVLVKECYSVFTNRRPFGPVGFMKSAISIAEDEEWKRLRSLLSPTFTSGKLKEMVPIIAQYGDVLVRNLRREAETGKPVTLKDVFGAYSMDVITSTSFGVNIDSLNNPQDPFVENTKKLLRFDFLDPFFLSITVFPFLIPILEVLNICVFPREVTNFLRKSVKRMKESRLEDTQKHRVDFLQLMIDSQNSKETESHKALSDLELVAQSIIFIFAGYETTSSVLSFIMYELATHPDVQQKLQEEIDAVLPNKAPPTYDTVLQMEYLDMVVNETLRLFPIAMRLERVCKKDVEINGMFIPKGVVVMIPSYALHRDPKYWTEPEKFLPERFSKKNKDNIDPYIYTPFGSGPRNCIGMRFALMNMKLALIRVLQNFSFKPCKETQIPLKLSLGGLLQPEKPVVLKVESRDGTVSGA

[4] = Half life in C57BL/6J mouse at 1 mg/kg, po or 0.5 mg/kg, iv; assay type: ADME, organism-based; settings: in vivo
Procedure, shortened: (§1)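 Single-dose PK at 1 mg/kg po and 0.5 mg/kg iv. Mouse clearance is from blood; dog and rhesus clearance is from plasma. Mouse vehicle, both routes: DMSO:PEG400:water (5:40:55, v/v/v). Dog and monkey iv vehicle: PEG200:12%HPCD:water (30:12:58 v/v/v). Dog and monkey po vehicle: Imwitor:Tween (1:1 w/w).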

[5] = Half life in dog at 1 mg/kg, po or 0.5 mg/kg, iv; assay type: ADME, organism-based, Canis lupus familiaris; settings: in vivo; procedure, shortened: as §1
[6] = Blood clearance in C57BL/6J mouse at 1 mg/kg, po or 0.5 mg/kg, iv; assay type: ADME, organism-based; settings: whole blood; procedure, shortened: as §1
[7] = biological target: Prolyl hydroxylase EGLN3 (Homo sapiens, UniProt Q9H6Z9); experiment: Inhibition of FLAG-tagged full-length HIF-PHD3 (unknown origin) expressed in baculovirus infected Sf9 cells using 2-oxoglutarate and HIF1alpha biotinyl-DLDLEMLAPYIPMDDDFQL as peptide substrates preincubated for 30 mins followed by substrate addition and measured after 2 hrs by LANCE assay
Prolyl hydroxylase EGLN3, sequence (Q9H6Z9 whole entry): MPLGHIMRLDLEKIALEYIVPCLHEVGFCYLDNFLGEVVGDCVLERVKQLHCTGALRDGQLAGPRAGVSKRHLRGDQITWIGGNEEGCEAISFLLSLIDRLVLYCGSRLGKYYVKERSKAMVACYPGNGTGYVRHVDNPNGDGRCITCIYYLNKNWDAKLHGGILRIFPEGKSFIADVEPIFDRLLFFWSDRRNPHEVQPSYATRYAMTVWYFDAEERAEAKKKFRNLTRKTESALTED

[8] = Protein binding in rhesus monkey plasma assessed as unbound fraction at 1 mg/kg, po or 0.5 mg/kg, iv; assay type: ADME, organism-based, Macaca mulatta; settings: read-out: PPB
[9] = Cmax in Sprague-Dawley rat at 15 mg/kg, po administered as single dose measured at 6 hrs; assay type: ADME, organism-based; parameters: route oral, time 6 hrs, dose 15 mg/kg; settings: in vivo
[10] = Drug metabolism in dog liver microsomes assessed as O-demethylated metabolite formation; assay type: ADME, Canis lupus familiaris, Microsome
[11] = Protein binding in rat plasma assessed as unbound fraction at 2 mg/kg, po or 1 mg/kg, iv; assay type: ADME, organism-based; settings: read-out: PPB
[12] = Metabolic stability in human liver microsomes assessed as metabolic turnover at 10 uM measured after 60 mins in presence of NADPH; assay type: ADME, Microsome; settings: read-out: Drug metabolism
[13] = Drug metabolism in fasted bile-duct cannulated Sprague-Dawley rat bile assessed as oxidation of parent compound causing metabolite formation at 5 mg/kg, po using [3H]-labeled compound measured after 48 hrs; assay type: ADME, organism-based; settings: in vivo
[14] = species on record: Rattus norvegicus; settings: Sprague-Dawley, dose 5-15 mg/kg
[15] = Oral bioavailability in dog at 1 mg/kg; assay type: ADME, organism-based, Canis lupus familiaris; settings: in vivo
Procedure, shortened: (§2)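 Dog and rhesus monkey dosed 1 mg/kg po and 0.5 mg/kg iv. The iv vehicle was PEG200:12%HPCD:water (30:12:58 v/v/v); the po vehicle was Imwitor:Tween (1:1 w/w). Clearance was measured in plasma. Protein binding was measured in 100% serum.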

[16] = Plasma clearance in rhesus monkey at 1 mg/kg, po or 0.5 mg/kg, iv; assay type: ADME, organism-based, Macaca mulatta; procedure, shortened: as §2
[17] = Half life in rat at 2 mg/kg, po or 1 mg/kg, iv; assay type: ADME, organism-based; settings: in vivo
[18] = Metabolic stability in rat liver microsomes assessed as metabolic turnover at 10 uM measured after 60 mins in presence of NADPH; assay type: ADME, Microsome; settings: read-out: Drug metabolism
Procedure, shortened: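 Tritiated compound incubated with rat or monkey liver microsomes supplemented with NADPH; metabolic turnover monitored.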

[19] = Drug recovery in fasted bile-duct cannulated Sprague-Dawley rat urine at 5 mg/kg, po using [3H]-labeled compound measured after 48 hrs; assay type: ADME, organism-based; settings: in vivo
[20] = Plasma clearance in rat at 2 mg/kg, po or 1 mg/kg, iv; assay type: ADME, organism-based
[21] = biological target: Cytochrome P450 2D6 (Homo sapiens, UniProt P10635); experiment: Inhibition of CYP2D6 (unknown origin); assay type: ADME
Cytochrome P450 2D6, sequence (P10635 whole entry): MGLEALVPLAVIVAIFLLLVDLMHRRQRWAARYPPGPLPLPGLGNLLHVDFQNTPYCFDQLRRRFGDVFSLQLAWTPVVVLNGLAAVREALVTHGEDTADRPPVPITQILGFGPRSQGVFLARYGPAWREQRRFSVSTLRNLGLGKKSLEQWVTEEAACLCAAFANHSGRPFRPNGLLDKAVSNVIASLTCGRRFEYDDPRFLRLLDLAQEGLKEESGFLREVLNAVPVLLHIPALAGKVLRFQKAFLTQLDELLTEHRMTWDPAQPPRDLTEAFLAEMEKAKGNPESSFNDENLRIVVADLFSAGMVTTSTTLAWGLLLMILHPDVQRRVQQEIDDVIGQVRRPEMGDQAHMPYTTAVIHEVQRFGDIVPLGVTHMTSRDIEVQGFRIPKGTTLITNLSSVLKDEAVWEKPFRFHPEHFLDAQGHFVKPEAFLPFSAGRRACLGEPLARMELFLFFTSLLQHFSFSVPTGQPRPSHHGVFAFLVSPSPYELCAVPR

[22] = Cmax in C57BL/6J mouse at 1 mg/kg, po or 0.5 mg/kg, iv; assay type: ADME, organism-based; parameters: dose 1 mg/kg; settings: in vivo; procedure, shortened: as §1
[23] = biological target: Cytochrome P450 2C9 (Homo sapiens, UniProt P11712); experiment: Inhibition of CYP2C9 (unknown origin); assay type: ADME
Cytochrome P450 2C9, sequence (P11712 whole entry): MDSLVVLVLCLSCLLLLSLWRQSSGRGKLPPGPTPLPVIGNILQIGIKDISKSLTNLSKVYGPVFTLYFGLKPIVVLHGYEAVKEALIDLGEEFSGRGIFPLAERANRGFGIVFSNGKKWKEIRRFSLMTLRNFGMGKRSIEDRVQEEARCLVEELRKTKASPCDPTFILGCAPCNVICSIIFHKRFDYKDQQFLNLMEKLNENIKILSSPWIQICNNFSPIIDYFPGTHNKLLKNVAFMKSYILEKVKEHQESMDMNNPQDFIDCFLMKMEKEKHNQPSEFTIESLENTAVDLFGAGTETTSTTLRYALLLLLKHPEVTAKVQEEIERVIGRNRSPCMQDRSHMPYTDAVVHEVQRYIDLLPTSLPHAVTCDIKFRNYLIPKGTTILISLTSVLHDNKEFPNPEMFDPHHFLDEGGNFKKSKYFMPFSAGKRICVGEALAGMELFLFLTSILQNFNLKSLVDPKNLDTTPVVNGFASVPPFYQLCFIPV

[24] = biological target: Prolyl hydroxylase EGLN2 (Homo sapiens, UniProt Q96KS0); experiment: Inhibition of FLAG-tagged full-length HIF-PHD1 (unknown origin) expressed in baculovirus infected Sf9 cells using 2-oxoglutarate and HIF1alpha biotinyl-DLDLEMLAPYIPMDDDFQL as peptide substrates preincubated for 30 mins followed by substrate addition and measured after 2 hrs by LANCE assay
Prolyl hydroxylase EGLN2, sequence (Q96KS0 whole entry): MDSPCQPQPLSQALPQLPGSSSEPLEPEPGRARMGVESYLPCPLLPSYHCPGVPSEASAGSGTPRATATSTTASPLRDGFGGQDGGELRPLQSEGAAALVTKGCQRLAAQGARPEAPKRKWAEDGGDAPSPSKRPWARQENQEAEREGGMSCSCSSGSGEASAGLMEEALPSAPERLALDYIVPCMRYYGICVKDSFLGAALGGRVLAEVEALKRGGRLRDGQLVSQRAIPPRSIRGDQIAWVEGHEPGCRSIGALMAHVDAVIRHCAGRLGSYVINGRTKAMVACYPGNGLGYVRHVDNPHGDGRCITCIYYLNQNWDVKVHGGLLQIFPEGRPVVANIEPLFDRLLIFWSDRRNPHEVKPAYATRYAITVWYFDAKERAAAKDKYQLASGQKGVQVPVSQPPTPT

[25] = Drug metabolism in rat liver microsomes assessed as O-demethylated metabolite formation; assay type: ADME, Microsome
[26] = Volume of distribution at steady state in C57BL/6J mouse at 1 mg/kg, po or 0.5 mg/kg, iv; assay type: ADME, organism-based; settings: in vivo, read-out: Vdss
Procedure, shortened: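 C57BL/6J mice dosed 1 mg/kg po and 0.5 mg/kg iv, both in DMSO:PEG400:water (5:40:55, v/v/v).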

[27] = Toxicity in Sprague-Dawley rat assessed as change in hemoglobin levels at 15 mg/kg, po QD administered for 4 weeks and measured post last dose; assay type: organism-based; settings: in vivo, 672 h
[28] = Volume of distribution at steady state in rat at 2 mg/kg, po or 1 mg/kg, iv; assay type: ADME, organism-based; settings: in vivo, read-out: Vdss
[29] = Drug metabolism in monkey liver microsomes assessed as O-demethylated metabolite formation; assay type: ADME, Macaca mulatta, Microsome; settings: rhesus monkey
[30] = Oral bioavailability in rat at 2 mg/kg; assay type: ADME, organism-based; settings: in vivo

## COc1ccc(C(NC(=O)c2cnc(-c3cccnn3)nc2O)c2ccc(OC)cc2)cc1
[1]
  IC50: > 60 µM
[2]
  IC50: > 60 µM
[3]
  IC50: > 60 µM
[4]
  half-life: 11 h
[5]
  half-life: 19 h
[6]
  clearance: 0.13 mL/min/kg
[7]
  IC50: 0.014 µM
[8]
  fraction unbound: 0.005
[9]
  Cmax: 30 µM
[10]
  Drug metabolism: Metabolite_Detected
[11]
  fraction unbound: 0.006
[12]
  metabolised at 1 h, 10 µM: 34%
[13]
  Drug metabolism: Metabolite_Detected
[14]
  inhibition: Active
[15]
  bioavailability: 71%
[16]
  clearance: 0.15 mL/min/kg
[17]
  half-life: 9.3 h
[18]
  metabolised at 1 h, 10 µM: < 10%
[19]
  Drug recovery: 26%
[20]
  clearance: 0.2 mL/min/kg
[21]
  IC50: > 60 µM
[22]
  Cmax: 8.4 µM
[23]
  IC50: > 60 µM
[24]
  IC50: 0.001 µM
[25]
  Drug metabolism: Metabolite_Detected
[26]
  Vd: 0.13 L/kg
[27]
  Activity: 7.6 g/dL
[28]
  Vd: 0.16 L/kg
[29]
  Drug metabolism: Metabolite_Detected
[30]
  bioavailability: 36%
